From ChEMBL document CHEMBL1145786, “Synthesis and structure-activity relationship of alpha-sulfonylhydroxamic acids as novel, orally active matrix metalloproteinase inhibitors for the treatment of osteoarthritis” (J Med Chem, 2003)
Blank lines part the entries; values can stand above or below the molecule they belong to.

What was measured:
[1] = molecular target: T1, Interstitial collagenase (Homo sapiens, UniProt P03956); assay: Inhibition of Matrix metalloprotease-1
T1 sequence (P03956 whole entry): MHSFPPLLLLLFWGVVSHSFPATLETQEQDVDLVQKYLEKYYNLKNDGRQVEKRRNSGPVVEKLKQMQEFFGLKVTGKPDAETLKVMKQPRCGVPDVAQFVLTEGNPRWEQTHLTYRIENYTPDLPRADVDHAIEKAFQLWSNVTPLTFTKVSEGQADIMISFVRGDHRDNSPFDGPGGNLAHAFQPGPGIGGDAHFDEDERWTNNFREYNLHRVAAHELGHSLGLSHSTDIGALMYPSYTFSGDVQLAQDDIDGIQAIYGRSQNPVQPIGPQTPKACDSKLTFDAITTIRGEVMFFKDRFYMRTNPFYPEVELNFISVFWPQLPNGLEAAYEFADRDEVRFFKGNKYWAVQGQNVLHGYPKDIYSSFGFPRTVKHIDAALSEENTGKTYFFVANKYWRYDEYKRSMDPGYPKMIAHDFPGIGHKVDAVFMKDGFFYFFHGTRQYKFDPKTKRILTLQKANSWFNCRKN
How it was run: (§1)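 Each inhibitor concentration tested in triplicate. IC50 derived from a four-parameter logistic fit of the data within a single experiment, and the reported value is the mean of the triplicate values.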

[2] = molecular target: T2, Matrix metalloproteinase-9 (Homo sapiens, UniProt P14780); assay: Inhibition of Matrix metalloprotease-9; how it was run: as §1
[3] = molecular target: T3, Collagenase 3 (Homo sapiens, UniProt P45452); assay: Inhibition of Matrix metalloprotease-13
[4] = system: Mus musculus; assay: Compound was tested in vivo for inhibition using dialysis implant, value expressed relative to activity of CGS-27023 at dose 25 mg/kg(po)(53 +/- 4); type: functional
How it was run: (§2)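 Groups of mice dosed orally at 25 mg/kg with drug or vehicle carrying an implanted enzyme-containing dialysis bag. After 1 h of exposure, bag retrieved, and enzyme activity inside measured spectrophotometrically against bags from vehicle-treated mice. Percent inhibition expressed relative to CGS-27023 (set as 1) run as standard.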

[5] = molecular target: T1, Interstitial collagenase; assay: In vitro inhibition of matrix metalloprotease-1
[6] = molecular target: T4, Disintegrin and metalloproteinase domain-containing protein 17 (Homo sapiens, UniProt P78536); assay: In vitro inhibition against tumor necrosis factor alpha converting enzyme at 10 uM concentration
How it was run: (§3)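 Single-point enzyme inhibition at 10 µM inhibitor, reported as percent inhibition. Full dose-response curves were run only where inhibition reached at least 60% at 10 µM.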

[7] = molecular target: T2, Matrix metalloproteinase-9; assay: In vitro inhibition of matrix metalloprotease-9; how it was run: as §1
[8] = molecular target: T3, Collagenase 3; assay: In vitro inhibition of matrix metalloprotease-13
[9] = system: Mus musculus; assay: Compound was tested in vivo for inhibition using dialysis implant, values expressed relative to activity of CGS-27023 at dose 25 mg/kg(po)(68 +/-3); type: functional; how it was run: as §2
[10] = molecular target: T2, Matrix metalloproteinase-9; assay: Inhibition of Matrix metalloprotease-9 at 10 uM; how it was run: as §3
[11] = molecular target: T4, Disintegrin and metalloproteinase domain-containing protein 17; assay: Inhibition of Tumor necrosis factor alpha converting enzyme
[12] = molecular target: T4, Disintegrin and metalloproteinase domain-containing protein 17; assay: Inhibition of Tumor necrosis factor alpha converting enzyme at 10 uM
[13] = molecular target: T5, Interstitial collagenase (Homo sapiens) (UniProt P03956); assay: Inhibition of Matrix metalloprotease-1 at 10 uM; how it was run: as §3
T5 sequence (whole entry): T1 sequence (P03956 whole entry)

[14] = system: Mus musculus; assay: Compound was tested in vivo for inhibition using dialysis implant data, value expressed relative to activity of CGS-27023 at dose 25 mg/kg(po)(67 +/-3); type: functional; how it was run: as §2
[15] = system: Mus musculus; assay: Compound was tested in vivo for inhibition using dialysis implant, value expressed relative to activity of CGS-27023 at dose 25 mg/kg(po) (77+/-3); type: functional; how it was run: as §2
[16] = system: Rattus norvegicus; assay: Compound was tested in vivo for inhibition in rat sponge-wrapped cartilage model, value expressed relative to activity of CGS-27023 at dose 25 mg/kg (p.o.) in (52+/-4); type: functional; settings: route oral
How it was run: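 Oral dosing at 25 mg/kg once daily for 3 weeks, with CGS-27023 as comparator. Read-out was percent inhibition of degradation of bovine cartilage in the sponge-wrapped implant.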

[17] = system: Mus musculus; assay: Compound was tested in vivo for inhibition using dialysis implant, value expressed relative to activity of CGS-27023 at dose 25 mg/kg (p.o.) (66+/-4); type: functional; settings: route oral; how it was run: as §2
[18] = system: Mus musculus; assay: Compound was tested in vivo for inhibition using dialysis implant, values expressed relative to activity of CGS-27023 at dose 25 mg/kg(po)(60 +/-4); type: functional; how it was run: as §2
[19] = system: Mus musculus; assay: Compound was tested in vivo for inhibition using dialysis implant, value expressed relative to activity of CGS-27023 at dose 25 mg/kg(po)(53 +/-4); type: functional; how it was run: as §2
[20] = system: Mus musculus; assay: Compound was tested in vivo for inhibition using dialysis implant, value expressed relative to activity of CGS-27023 at dose 25 mg/kg(po) (66 +/- 4); type: functional; how it was run: as §2
[21] = system: Mus musculus; assay: Compound was tested in vivo for inhibition using dialysis implant data, value expressed relative to activity of CGS-27023 at dose 25 mg/kg(po) (73 +/-4); type: functional; how it was run: as §2

T4 sequence (P78536 whole entry, the tested form may be a part): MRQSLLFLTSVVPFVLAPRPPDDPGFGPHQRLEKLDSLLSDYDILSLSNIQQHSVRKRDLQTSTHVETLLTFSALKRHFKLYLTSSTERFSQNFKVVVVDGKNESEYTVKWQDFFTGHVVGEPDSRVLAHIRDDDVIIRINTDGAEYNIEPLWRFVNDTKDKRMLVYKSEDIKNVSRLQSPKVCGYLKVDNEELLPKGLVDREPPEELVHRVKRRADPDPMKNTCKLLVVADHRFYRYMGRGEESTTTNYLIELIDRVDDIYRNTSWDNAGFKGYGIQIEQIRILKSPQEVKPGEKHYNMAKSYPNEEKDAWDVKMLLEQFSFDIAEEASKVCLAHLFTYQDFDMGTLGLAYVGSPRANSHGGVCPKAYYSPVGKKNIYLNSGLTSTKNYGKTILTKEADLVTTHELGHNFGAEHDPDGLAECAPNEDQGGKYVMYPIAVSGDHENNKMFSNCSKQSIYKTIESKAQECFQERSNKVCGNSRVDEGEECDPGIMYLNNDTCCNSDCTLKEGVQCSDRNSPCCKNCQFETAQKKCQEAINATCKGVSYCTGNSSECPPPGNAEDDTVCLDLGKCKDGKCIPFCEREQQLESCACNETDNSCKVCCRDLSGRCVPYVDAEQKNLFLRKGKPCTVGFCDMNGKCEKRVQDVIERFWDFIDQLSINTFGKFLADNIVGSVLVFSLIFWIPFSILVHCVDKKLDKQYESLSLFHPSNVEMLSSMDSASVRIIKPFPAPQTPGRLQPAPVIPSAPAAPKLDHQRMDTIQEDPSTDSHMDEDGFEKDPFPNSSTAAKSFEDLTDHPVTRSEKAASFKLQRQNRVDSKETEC
T2 sequence (P14780 whole entry): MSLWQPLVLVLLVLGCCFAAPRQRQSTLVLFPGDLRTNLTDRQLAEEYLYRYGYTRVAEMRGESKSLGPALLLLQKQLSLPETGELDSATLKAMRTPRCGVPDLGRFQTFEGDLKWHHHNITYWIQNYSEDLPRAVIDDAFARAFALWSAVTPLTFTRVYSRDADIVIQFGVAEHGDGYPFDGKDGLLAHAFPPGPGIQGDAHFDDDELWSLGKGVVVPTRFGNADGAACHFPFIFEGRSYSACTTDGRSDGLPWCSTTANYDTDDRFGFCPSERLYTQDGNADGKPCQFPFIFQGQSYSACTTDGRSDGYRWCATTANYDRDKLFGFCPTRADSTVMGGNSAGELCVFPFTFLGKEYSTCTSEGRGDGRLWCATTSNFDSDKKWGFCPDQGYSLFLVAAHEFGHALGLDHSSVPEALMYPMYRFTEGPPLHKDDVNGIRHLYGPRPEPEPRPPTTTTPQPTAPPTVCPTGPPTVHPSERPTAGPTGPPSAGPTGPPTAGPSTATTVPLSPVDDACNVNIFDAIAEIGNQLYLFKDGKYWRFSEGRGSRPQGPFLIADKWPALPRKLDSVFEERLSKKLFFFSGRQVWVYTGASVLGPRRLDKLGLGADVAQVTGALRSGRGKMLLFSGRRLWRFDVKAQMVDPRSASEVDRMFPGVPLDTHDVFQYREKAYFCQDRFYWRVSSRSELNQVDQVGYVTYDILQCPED

IC50 [1]: 627 nM
IC50 [2]: 11 nM
IC50 [3]: 16 nM
SMILES: CCOc1ccc(S(=O)(=O)C(C)(Cc2ccc(OCCN(CC)CC)cc2)C(=O)NO)cc1 (centres undefined)
inhibition in vivo at 25 mg/kg [4]: 74%

IC50 [5]: 1000 nM
SMILES: COc1ccc(S(=O)(=O)C(Cc2cccnc2)(CC(C)C)C(=O)NO)cc1 (centres undefined)
inhibition [6]: 42%

IC50 [5]: 49 nM
IC50 [7]: 49 nM
IC50 [8]: 37 nM
SMILES: CC(Cc1ccccc1)(C(=O)NO)S(=O)(=O)c1cccs1 (centres undefined)
inhibition [6]: 20%

IC50 [7]: 8 nM
SMILES: COc1ccc(S(=O)(=O)C(C)(Cc2ccc3ccccc3c2)C(=O)NO)cc1 (centres undefined)

IC50 [5]: 154 nM
IC50 [7]: 5 nM
SMILES: COc1ccc(S(=O)(=O)[C@](C)(Cc2ccc(OCCN3CCCCC3)cc2)C(=O)NO)cc1 (stereo in doubt; form 2)
inhibition in vivo at 25 mg/kg [9]: 69%

inhibition [10]: 88%
SMILES: CCCC[C@@](Cc1cccnc1)(C(=O)NO)S(=O)(=O)c1ccc(OC)cc1
IC50 [11]: 764 nM

SMILES: COc1ccc(S(=O)(=O)C(C)(Cc2ccc(OCCN(C(C)C)C(C)C)cc2)C(=O)NO)cc1 (centres undefined)
inhibition [12]: 31%

inhibition [13]: 18%
SMILES: CCCCCCCCCCCCC(C(=O)NO)S(=O)(=O)c1ccc(OC)cc1 (centres undefined)

IC50 [5]: 299 nM
IC50 [7]: 16 nM
IC50 [8]: 12 nM
SMILES: COc1ccc(S(=O)(=O)C(C)(C/C=C/c2ccccc2)C(=O)NO)cc1 (centres undefined)
inhibition [6]: 65%

SMILES: COc1ccc(S(=O)(=O)C(C)(Cc2ccc(-c3ccccc3)cc2)C(=O)NO)cc1 (centres undefined)
inhibition [6]: 17%

IC50 [5]: 413 nM
IC50 [7]: 21 nM
SMILES: COc1ccc(S(=O)(=O)C(C)(Cc2ccc(OCCN3CCOCC3)cc2)C(=O)NO)cc1 (centres undefined)
inhibition in vivo at 25 mg/kg [14]: 48%
inhibition [6]: 47%

IC50 [8]: 32 nM
SMILES: C#CCC(Cc1cccnc1)(C(=O)NO)S(=O)(=O)c1ccc(OC)cc1 (centres undefined)
inhibition [6]: 23%

inhibition [13]: 30%
SMILES: CCCC(CCC)(C(=O)NO)S(=O)(=O)c1ccc(OC)cc1
inhibition [6]: 24%

SMILES: CC(Cc1ccc(OCCN2CCCCC2)cc1)(C(=O)NO)S(=O)(=O)c1cccs1 (centres undefined)
IC50 [5]: 99 nM
IC50 [7]: 79 nM
IC50 [8]: 85 nM
inhibition [6]: 51%

SMILES: COc1ccc(S(=O)(=O)C(C)(Cc2cccnc2)C(=O)NO)cc1 (centres undefined)
inhibition [6]: 17%

inhibition [13]: 8%
SMILES: CCCCC(C(=O)NO)S(=O)(=O)c1ccc(OC)cc1 (centres undefined)
inhibition [6]: 54%

SMILES: CCCCCCCCS(=O)(=O)C(C)(Cc1ccc(OCCN2CCCCC2)cc1)C(=O)NO (centres undefined)
IC50 [5]: 10 nM
IC50 [7]: 23 nM
IC50 [8]: 55 nM
inhibition [6]: 65%

IC50 [8]: 6 nM
SMILES: CC(C)=CCC(CC=C(C)C)(C(=O)NO)S(=O)(=O)c1ccc(C)cc1
inhibition [6]: 36%

SMILES: COc1ccc(S(=O)(=O)C(C)(Cc2ccc(OCCN3CCCCC3)cc2)C(=O)NO)cc1 (centres undefined)
inhibition in vivo at 25 mg/kg [15]: 78%
inhibition in vivo at 25 mg/kg [16]: 69%
inhibition [6]: 41%

SMILES: C=CCC(CC=C)(C(=O)NO)S(=O)(=O)c1ccc(OC)cc1
inhibition [6]: 7%

IC50 [7]: 13 nM
IC50 [8]: 15 nM
SMILES: CCN(CC)CCOc1ccc(CC(C)(C(=O)NO)S(=O)(=O)c2ccc(OC)cc2)cc1 (centres undefined)
inhibition in vivo at 25 mg/kg [17]: 68%
inhibition [6]: 39%

IC50 [5]: 2530 nM
IC50 [7]: 112 nM
SMILES: COc1ccc(S(=O)(=O)[C@](C)(Cc2ccc(OCCN3CCCCC3)cc2)C(=O)NO)cc1 (stereo in doubt; form 1)
inhibition in vivo at 25 mg/kg [18]: 15%

SMILES: COc1ccc(S(=O)(=O)C(CCC(C)C)(Cc2cccnc2)C(=O)NO)cc1 (centres undefined)
inhibition [6]: 41%

SMILES: COc1ccc(S(=O)(=O)C(C)(Cc2ccccc2)C(=O)NO)cc1 (centres undefined)
inhibition [6]: 15%

SMILES: C#CCC(CC#C)(C(=O)NO)S(=O)(=O)c1ccc(OC)cc1
inhibition [6]: 20%

IC50 [5]: 10 nM
SMILES: COc1ccc(CS(=O)(=O)C(C)(Cc2ccccc2)C(=O)NO)cc1 (centres undefined)
inhibition [6]: 3%

IC50 [7]: 3 nM
SMILES: CCCCOc1ccc(S(=O)(=O)C(C)(Cc2ccc(OCCN3CCCCC3)cc2)C(=O)NO)cc1 (centres undefined)
inhibition in vivo at 25 mg/kg [19]: 64%
inhibition [6]: 30%

SMILES: CCCCCCCCS(=O)(=O)C(C)(Cc1ccccc1)C(=O)NO (centres undefined)
inhibition [6]: 1%

IC50 [8]: 100 nM
SMILES: COc1ccc(S(=O)(=O)C(Cc2ccccc2)C(=O)NO)cc1 (centres undefined)

IC50 [7]: 0.5 nM
SMILES: COc1ccc(S(=O)(=O)C(CC=C(C)C)(CC=C(C)C)C(=O)NO)cc1

inhibition [10]: 27%
SMILES: COc1ccc(S(=O)(=O)C(C(=O)NO)C(C)C)cc1 (centres undefined)
inhibition [6]: 52%

IC50 [5]: 14 nM
IC50 [7]: 4 nM
IC50 [8]: 2 nM
SMILES: CCN(CC)COc1ccc(CC(C)(C(=O)NO)S(=O)(=O)c2ccc(-c3ccco3)cc2)cc1 (centres undefined)
inhibition [6]: 45%

SMILES: COc1ccc(S(=O)(=O)C(C)(Cc2ccc(OCCN3CCCCCC3)cc2)C(=O)NO)cc1 (centres undefined)
inhibition in vivo at 25 mg/kg [20]: 65%
inhibition in vivo at 25 mg/kg [16]: 67%
inhibition [6]: 29%

SMILES: CCCCCCCC[C@@](Cc1cccnc1)(C(=O)NO)S(=O)(=O)c1ccc(OC)cc1
IC50 [11]: 669 nM

IC50 [7]: 7 nM
SMILES: COc1ccc(S(=O)(=O)C(C)(Cc2ccc(OCCCN3CCN(c4cccc(Cl)c4)CC3)cc2)C(=O)NO)cc1 (centres undefined)
inhibition [6]: 40%
inhibition in vivo at 25 mg/kg [21]: 72%
